The source of these data is ChEMBL document CHEMBL1909563, “Anti-inflammatory triterpenoid saponins from the stem bark of Kalopanax pictus” (J Nat Prod, 2011).

Holding throughout (assay type): cell-based
Data set [1] in a line: Inhibition of TNF-alpha-induced NFkappaB activation in human HepG2 cells after 1 hr by luciferase reporter assay. The conditions noted are these: HepG2, 1 h. In a few lines:
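HepG2 cells seeded at 1.5 × 10^5 per well, grown 24 h, then transiently transfected with NF-kB-responsive firefly luciferase reporter (minimal CMV promoter, tandem NF-kB response elements). Pretreated 1 h with DMSO vehicle or compound, then 10 ng/mL TNFα for 1 h; cells lysed, luciferin added, luminescence read.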
Background: Reporter assays use an easily measured gene product as a stand-in for the process of interest.

The subject of data set [2] is HepG2. As to the kind of experiment: Inhibition of NF-kappaB-induced COX2 mRNA expression in TNF-alpha-stimulated human HepG2 cells after 1 hr by RT-PCR analysis. In a few lines: (§1)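 HepG2 cells stimulated with TNFα alone or with compound at 0.1, 1 and 10 μM; COX-2 and iNOS mRNA measured against β-actin housekeeping control. Mean ± SD (n = 6); significance versus TNFα-stimulated cells by Dunnett's multiple comparison test (p < 0.05, p < 0.01).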

Data set [3] concerns HepG2. The data set is described as follows: Cytotoxicity against human HepG2 cells by MTT assay.
The test system of data set [4] is HepG2. As to the kind of experiment: Inhibition of NF-kappaB-induced iNOS mRNA expression in TNF-alpha-stimulated human HepG2 cells after 1 hr by RT-PCR analysis. In a few lines:
as §1

In data set [5] the test system is HepG2. As to the kind of experiment: Inhibition of NF-kappaB-induced COX2 mRNA expression in TNF-alpha-stimulated human HepG2 cells at 0.1 to 10 uM after 1 hr by RT-PCR analysis. In a few lines: as §1
Data set [6] deals with HepG2. The data set is described as follows: Inhibition of NF-kappaB-induced iNOS mRNA expression in TNF-alpha-stimulated human HepG2 cells at 0.1 to 10 uM after 1 hr by RT-PCR analysis. In a few lines: as §1

Active and inactive are the calls of the source. The rule behind the calls is not given here.

`C[C@@]1(CO)CC[C@]2(C(=O)O)[C@H](O)C[C@]3(C)C(=CC[C@@H]4[C@@]5(C)CCC(=O)[C@@](C)(CO)[C@@H]5CC[C@]43C)[C@@H]2C1` yielded a 50% inhibitory concentration (IC50) in data set [1] of 6.5 µM. The inhibition result in data set [2] and in data set [4] was “Dose-dependent effect” throughout. Besides, the Activity result in data set [3] is “Non-toxic”.
With `COC(=O)CC[C@]1(C)[C@H]2CC=C3[C@@H]4C[C@](C)(CO)CC[C@]4(C(=O)O)CC[C@@]3(C)[C@]2(C)CC[C@H]1C(C)(O)CO` (some centres not stated), in data set [1], half-maximal inhibition (IC50) was put at 9.4 µM. The inhibition entry in data set [2] and in data set [4] was “Dose-dependent effect” each time. In data set [3], the Activity entry is recorded as “Non-toxic”.
On to `CC1(C)CC[C@]2(C(=O)O[C@@H]3O[C@H](CO)[C@@H](O)[C@H](O)[C@H]3O)CC[C@]3(C)C(=CC[C@@H]4[C@@]5(C)CC[C@H](O)[C@@](C)(CO)[C@@H]5[C@H](O)C[C@]43C)[C@@H]2C1`, for which it took 16.4 µM to reach half-maximal inhibition in data set [1] (IC50). In addition, the inhibition entry in data set [2] and in data set [4] was “Dose-dependent effect” throughout. The Activity result in data set [3] is “Non-toxic”.
In data set [1], `CC(=O)O[C@@H]1[C@@H](OC(C)=O)[C@H](O[C@H]2CC[C@@]3(C)[C@@H](CC[C@]4(C)[C@@H]3CC=C3[C@@H]5CC(C)(C)CC[C@]5(C(=O)O[C@@H]5O[C@H](CO[C@@H]6O[C@H](CO)[C@@H](O[C@@H]7O[C@@H](C)[C@H](O)[C@@H](O)[C@H]7O)[C@H](O)[C@H]6O)[C@@H](O)[C@H](O)[C@H]5O)CC[C@]34C)[C@]2(C)CO)OC[C@@H]1O` yielded an IC50 of 8.9 µM. In addition, the inhibition entry in data set [2] and in data set [4] was “Dose-dependent effect” throughout. Further, the Activity result in data set [3] is on record as “Non-toxic”.
In the case of `CC(=O)O[C@@H]1[C@@H](O)[C@H](O[C@H]2CC[C@@]3(C)[C@@H](CC[C@]4(C)[C@@H]3CC=C3[C@@H]5CC(C)(C)CC[C@]5(C(=O)O[C@@H]5O[C@H](CO[C@@H]6O[C@H](CO)[C@@H](O[C@@H]7O[C@@H](C)[C@H](O)[C@@H](O)[C@H]7O)[C@H](O)[C@H]6O)[C@@H](O)[C@H](O)[C@H]5O)CC[C@]34C)[C@]2(C)CO)OC[C@@H]1OC(C)=O`, the IC50 in data set [1] came out at 9.3 µM. The inhibition entry in data set [2] and in data set [4] was “Dose-dependent effect” throughout. Further, in data set [3], the Activity result was “Non-toxic”.
In turn, `CC1(C)CC[C@]2(C(=O)O)CC[C@]3(C)C(=CC[C@@H]4[C@@]5(C)CC[C@H](O)[C@@](C)(CO)[C@@H]5[C@H](O)C[C@]43C)[C@@H]2C1` had an IC50 in data set [1] of 1.4 µM. The inhibition entry in data set [2] and in data set [4] was “Dose-dependent effect” throughout. Also, in data set [3], the Activity result is listed as “Non-toxic”.
Turning to `CC1(C)CC[C@]2(C(=O)O[C@@H]3O[C@H](CO)[C@@H](O)[C@H](O)[C@H]3O)CC[C@]3(C)C(=CC[C@@H]4[C@@]5(C)CC[C@H](O)[C@@](C)(CO)[C@@H]5CC[C@]43C)[C@@H]2C1`, half-maximal inhibition in data set [1] (IC50) was put at 9.1 µM. The inhibition entry in data set [2] and in data set [4] was “Dose-dependent effect” each time. The Activity result in data set [3] was “Non-toxic”.
Turning to `C[C@@H]1O[C@@H](O[C@H]2[C@H](O[C@H]3CC[C@@]4(C)[C@@H](CC[C@]5(C)[C@@H]4CC=C4[C@@H]6CC(C)(C)CC[C@]6(C(=O)O)CC[C@]45C)[C@]3(C)CO)OC[C@H](O)[C@@H]2O)[C@H](O)[C@H](O)[C@H]1O` [ALPHA-HEDERIN], in data set [1], half-maximal inhibition (IC50) required 5.5 µM. The inhibition result in data set [2] and in data set [4] was “Dose-dependent effect” throughout. Besides, the Activity result in data set [3] is given as “Non-toxic”.
Take `C[C@@H]1O[C@@H](O[C@H]2[C@H](O)[C@@H](O)[C@H](OC[C@H]3O[C@@H](OC(=O)[C@]45CCC(C)(C)C[C@H]4C4=CC[C@@H]6[C@@]7(C)CC[C@H](O[C@@H]8OC[C@H](O)[C@H](O)[C@H]8O)[C@@](C)(CO)[C@@H]7CC[C@@]6(C)[C@]4(C)CC5)[C@H](O)[C@@H](O)[C@@H]3O)O[C@@H]2CO)[C@H](O)[C@H](O)[C@H]1O` [CAULOSIDE D]: the half-maximal inhibitory concentration (IC50) in data set [1] worked out at 9.2 µM. Besides, the inhibition entry in data set [2] and in data set [4] was “Dose-dependent effect” throughout. In addition, the Activity entry in data set [3] was “Non-toxic”.
Regarding `CC1(C)CC[C@]2(C(=O)O[C@@H]3O[C@H](CO[C@@H]4O[C@H](CO)[C@@H](O)[C@H](O)[C@H]4O)[C@@H](O)[C@H](O)[C@H]3O)CC[C@]3(C)C(=CC[C@@H]4[C@@]5(C)CC[C@H](O)[C@@](C)(CO)[C@@H]5CC[C@]43C)[C@@H]2C1` [DIPSACUSSAPONIN A], in data set [1], the IC50 came out at 6.2 µM. Moreover, the inhibition entry in data set [2] and in data set [4] was “Dose-dependent effect” each time. For the same compound, the Activity result in data set [3] is recorded as “Non-toxic”.
Consider `CC1(C)CC[C@]2(C(=O)O)CC[C@]3(C)C(=CC[C@@H]4[C@@]5(C)CC[C@H](O)[C@@](C)(CO)[C@@H]5CC[C@]43C)[C@@H]2C1` [HEDERAGENIN], for which the inhibition result in data set [5] and in data set [6] was “inactive” throughout. This compound also showed an IC50 in data set [1] greater than 20 µM.
In data set [1], `C[C@@H]1O[C@@H](O[C@H]2[C@H](O[C@H]3CC[C@@]4(C)[C@@H](CC[C@]5(C)[C@@H]4CC=C4[C@@H]6CC(C)(C)CC[C@]6(C(=O)O[C@@H]6O[C@H](CO[C@@H]7O[C@H](CO)[C@@H](O[C@@H]8O[C@@H](C)[C@H](O)[C@@H](O)[C@H]8O)[C@H](O)[C@H]7O)[C@@H](O)[C@H](O)[C@H]6O)CC[C@]45C)[C@]3(C)CO)OC[C@H](O)[C@@H]2O)[C@H](O)[C@H](O)[C@H]1O` [KALOPANAXSAPONIN B] returned an IC50 of 0.8 µM. Further, the inhibition result in data set [2] and in data set [4] was “Dose-dependent effect” in each case. In addition, the Activity result in data set [3] is listed as “Non-toxic”.
In data set [1], `C[C@@H]1O[C@@H](O[C@H]2[C@H](O[C@H]3CC[C@@]4(C)[C@@H](CC[C@]5(C)[C@@H]4CC=C4[C@@H]6CC(C)(C)CC[C@]6(C(=O)O[C@@H]6O[C@H](CO[C@@H]7O[C@H](CO)[C@@H](O[C@@H]8O[C@@H](C)[C@H](O)[C@@H](O)[C@H]8O)[C@H](O)[C@H]7O)[C@@H](O)[C@H](O)[C@H]6O)CC[C@]45C)[C@]3(C)CO)OC[C@H](O)[C@@H]2O[C@@H]2O[C@H](CO)[C@@H](O)[C@H](O)[C@H]2O)[C@H](O)[C@H](O)[C@H]1O` [KALOPANAXSAPONIN C] had an IC50 of 3.9 µM. The inhibition entry in data set [2] and in data set [4] was “Dose-dependent effect” in each case. In addition, the Activity entry in data set [3] is “Non-toxic”.
Compound `C[C@@]1(CO)CC[C@]2(C(=O)O)CC[C@]3(C)C(=CC[C@@H]4[C@@]5(C)CC[C@H](O)[C@@](C)(CO)[C@@H]5CC[C@]43C)[C@@H]2C1` [NIPPONOGENIN E] had an IC50 in data set [1] greater than 20 µM.
In the case of `C[C@@H]1O[C@@H](O[C@H]2[C@H](O)[C@@H](O)[C@H](OC[C@H]3O[C@@H](OC(=O)[C@]45CCC(C)(C)C[C@H]4C4=CC[C@@H]6[C@@]7(C)CC[C@H](O[C@@H]8OC[C@H](O)[C@H](O)[C@H]8O[C@@H]8O[C@@H](C)[C@H](O)[C@@H](O[C@@H]9OC[C@@H](O)[C@H](O)[C@H]9O)[C@H]8O)[C@@](C)(CO)[C@@H]7CC[C@@]6(C)[C@]4(C)CC5)[C@H](O)[C@@H](O)[C@@H]3O)O[C@@H]2CO)[C@H](O)[C@H](O)[C@H]1O` [SIEBOLDIANOSIDE A], in data set [1], the IC50 amounted to 0.6 µM. Also, the inhibition result in data set [2] and in data set [4] was “Dose-dependent effect” each time. In data set [3], the Activity entry is recorded as “Non-toxic”.
In turn, `O=C(O)c1cc(/N=N/c2ccc(S(=O)(=O)Nc3ccccn3)cc2)ccc1O` [SULFASALAZINE] returned an IC50 in data set [1] of 0.9 µM.

A word on the IC50: it is the point on the concentration scale where inhibition reaches its midpoint. Read a high IC50 as weaker potency in that assay.
